pKi: −log10 of the molar value.
Legend:
Mu-type opioid receptor = Mu-type opioid receptor (Homo sapiens, UniProt P35372); assay: Displacement of [3H]DAMGO from human mu opioid receptor expressed in CHO cells after 120 mins by liquid scintillation counting
How it was run: (§1)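 Membranes from CHO cells stably expressing human μ, δ or κ opioid receptor. Radioligands: μ 1.3 nM [3H]DAMGO, δ 1.2 nM [3H]DPDPE, κ 1.7 nM [3H]U69,593; nonspecific with 1 μM of the matching unlabelled ligand.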

[1] = target: Delta-type opioid receptor (Homo sapiens, UniProt P41143); assay: Displacement of [3H]DPDPE from human delta opioid receptor expressed in CHO cells after 120 mins by liquid scintillation counting; how it was run: as §1
Sequence of Delta-type opioid receptor (P41143 whole entry): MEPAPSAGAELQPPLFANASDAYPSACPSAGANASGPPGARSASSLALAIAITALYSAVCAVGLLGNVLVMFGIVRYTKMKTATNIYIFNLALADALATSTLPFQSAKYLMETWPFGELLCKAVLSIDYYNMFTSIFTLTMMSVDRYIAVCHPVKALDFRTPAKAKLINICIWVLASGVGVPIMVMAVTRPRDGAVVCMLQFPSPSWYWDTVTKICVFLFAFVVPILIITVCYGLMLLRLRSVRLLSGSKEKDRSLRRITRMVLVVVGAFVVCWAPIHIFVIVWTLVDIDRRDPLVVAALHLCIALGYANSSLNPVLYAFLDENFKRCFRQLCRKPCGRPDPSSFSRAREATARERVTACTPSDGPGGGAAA

[2] = target: Kappa-type opioid receptor (Homo sapiens, UniProt P41145); assay: Displacement of [3H]U69,593 from human kappa opioid receptor expressed in CHO cells after 120 mins by liquid scintillation counting; how it was run: as §1
Sequence of Kappa-type opioid receptor (P41145 whole entry): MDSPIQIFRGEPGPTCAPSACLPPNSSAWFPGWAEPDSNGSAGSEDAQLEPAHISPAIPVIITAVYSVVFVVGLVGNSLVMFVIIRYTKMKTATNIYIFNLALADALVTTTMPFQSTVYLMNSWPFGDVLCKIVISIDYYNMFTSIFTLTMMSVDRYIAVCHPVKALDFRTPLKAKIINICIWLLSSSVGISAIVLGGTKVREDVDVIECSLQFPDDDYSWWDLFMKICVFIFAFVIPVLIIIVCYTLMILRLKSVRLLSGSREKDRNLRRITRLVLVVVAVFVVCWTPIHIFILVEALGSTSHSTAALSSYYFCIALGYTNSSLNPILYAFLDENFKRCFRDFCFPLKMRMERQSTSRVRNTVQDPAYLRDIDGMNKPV

[3] = target: Sigma non-opioid intracellular receptor 1 (Rattus norvegicus, UniProt Q9R0C9); assay: Displacement of [3H](+)-pentazocine from sigma 1 receptor in rat brain homogenates after 120 mins by liquid scintillation counting
Sequence of Sigma non-opioid intracellular receptor 1 (Q9R0C9 whole entry): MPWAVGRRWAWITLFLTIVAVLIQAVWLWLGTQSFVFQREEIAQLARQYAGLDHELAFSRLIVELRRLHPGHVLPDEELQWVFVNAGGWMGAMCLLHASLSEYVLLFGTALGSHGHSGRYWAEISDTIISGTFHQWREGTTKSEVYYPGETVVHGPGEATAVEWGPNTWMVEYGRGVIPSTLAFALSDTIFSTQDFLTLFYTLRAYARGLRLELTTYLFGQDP
How it was run: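 σ1 sites labelled with 5 nM [3H](+)-pentazocine in rat brain homogenate; nonspecific binding defined with 10 μM haloperidol. Up to 12 competitor concentrations, incubated 120 min at 25 °C. Terminated by vacuum filtration onto PEI-soaked GF/B filters, bound radioactivity counted by liquid scintillation. Ki obtained by Cheng–Prusoff.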

Sequence of Mu-type opioid receptor (P35372 whole entry): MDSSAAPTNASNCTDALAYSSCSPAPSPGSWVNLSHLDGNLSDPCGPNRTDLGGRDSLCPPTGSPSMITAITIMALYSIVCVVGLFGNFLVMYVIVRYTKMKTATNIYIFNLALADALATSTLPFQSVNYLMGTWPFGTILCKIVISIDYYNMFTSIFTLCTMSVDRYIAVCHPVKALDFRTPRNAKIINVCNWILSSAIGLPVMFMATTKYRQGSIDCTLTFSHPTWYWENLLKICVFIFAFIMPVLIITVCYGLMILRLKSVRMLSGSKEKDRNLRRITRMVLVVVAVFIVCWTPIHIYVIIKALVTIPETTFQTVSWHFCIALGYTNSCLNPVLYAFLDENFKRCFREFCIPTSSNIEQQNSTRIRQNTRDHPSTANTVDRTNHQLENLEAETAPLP

| pKi (Mu-type opioid receptor) | pKi [1] | pKi [2] | pKi [3] | Compound |
| --- | --- | --- | --- | --- |
| 5.38 | < 5.00 | < 5.00 | 8.34 | CN(C)[C@H]1CCCC[C@@H]1OC/C=C/c1ccccc1 |
| 5.51 | 5.21 | 5.66 | 6.10 | CN(CCCc1ccccc1)[C@H]1CCCC[C@@H]1OCCCc1ccccc1 |
|  | < 5.00 | < 5.00 | 7.72 | CN(CCCc1ccccc1)[C@H]1CCCC[C@@H]1O |
| 5.80 | < 5.00 |  | 7.08 | CN(CCc1ccccc1)[C@H]1CCCC[C@@H]1OCCCc1ccccc1 |
| 5.64 | < 5.00 | < 5.00 | 7.23 | CN(C)[C@H]1CCCC[C@@H]1OCCCc1ccccc1 |

| Compound | pKi (Mu-type opioid receptor) | pKi [1] | pKi [2] | pKi [3] |
| --- | --- | --- | --- | --- |
| CN(CCc1ccccc1)[C@H]1CCCC[C@@H]1O | < 5.00 | < 5.00 | < 5.00 | 6.92 |
